Values after ≈ are worked out from the molar mass of the structure shown. Active and inactive are the calls of the source. The rule behind the calls is not given here.
Key:
[1] = tested on: Rhyzopertha dominica; assay: Insecticidal activity against 3 to 8 days old Rhyzopertha dominica assessed as mortality at 1 ug/mL measured after 24 hr by fumigation assay; type: functional
In short: (§1)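 Adults from Directorate of Maize Research lab cultures, 20 per sealed 100 mL PVC container. Acetone solutions (0.1-1.0 μg/mL) applied to filter paper, air-dried 5 min, fixed inside lid; acetone-only controls. Held at 28 ± 2 °C, 65 ± 5% RH. Death confirmed by paintbrush probing; counted every 24 h to 72 h. Five replicates per treatment; three runs on different dates.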

[2] = tested on: Callosobruchus chinensis; assay: Insecticidal activity against 3 to 8 days old Callosobruchus chinensis assessed as mortality at 1 ug/mL measured after 72 hr by fumigation assay; type: functional; in short: as §1
[3] = tested on: Sitophilus oryzae; assay: Insecticidal activity against 3 to 8 days old Sitophilus oryzae (rice weevil) assessed as mortality measured after 72 hr by fumigation assay; type: functional; in short: as §1
[4] = tested on: Rhyzopertha dominica; assay: Insecticidal activity against 3 to 8 days old Rhyzopertha dominica assessed as mortality at 1 ug/mL measured after 72 hr by fumigation assay; type: functional; in short: as §1
[5] = tested on: Sitophilus oryzae; assay: Insecticidal activity against 3 to 8 days old Sitophilus oryzae (rice weevil) assessed as mortality at 1 ug/mL measured after 24 hr by fumigation assay; type: functional; in short: as §1
[6] = tested on: Tribolium castaneum; assay: Insecticidal activity against 3 to 8 days old Tribolium castaneum (red flour beetle) assessed as mortality measured after 24 hr by fumigation assay; type: functional; in short: as §1
[7] = tested on: Tribolium castaneum; assay: Insecticidal activity against 3 to 8 days old Tribolium castaneum (red flour beetle) assessed as mortality at 1 ug/mL measured after 24 hr by fumigation assay; type: functional; in short: as §1
[8] = tested on: Tribolium castaneum; assay: Insecticidal activity against 3 to 8 days old Tribolium castaneum (red flour beetle) assessed as mortality at 1 ug/mL measured after 72 hr by fumigation assay; type: functional; in short: as §1
[9] = tested on: Tribolium castaneum; assay: Insecticidal activity against 3 to 8 days old Tribolium castaneum (red flour beetle) assessed as mortality at 0.2 ug/mL measured within 24 hr by fumigation assay; type: functional, organism-based; in short: as §1
[10] = tested on: Callosobruchus chinensis; assay: Insecticidal activity against 3 to 8 days old Callosobruchus chinensis assessed as mortality at 1 ug/mL measured after 24 hr by fumigation assay; type: functional; in short: as §1
[11] = tested on: Rhyzopertha dominica; assay: Insecticidal activity against 3 to 8 days old Rhyzopertha dominica assessed as mortality measured after 24 hr by fumigation assay; type: functional; in short: as §1
[12] = tested on: Callosobruchus chinensis; assay: Insecticidal activity against 3 to 8 days old Callosobruchus chinensis assessed as mortality measured after 72 hr by fumigation assay; type: functional; in short: as §1
[13] = tested on: Sitophilus oryzae; assay: Insecticidal activity against 3 to 8 days old Sitophilus oryzae (rice weevil) assessed as mortality at 1 ug/mL measured after 72 hr by fumigation assay; type: functional; in short: as §1
[14] = tested on: Tribolium castaneum; assay: Insecticidal activity against 3 to 8 days old Tribolium castaneum (red flour beetle) assessed as mortality at 1 ug/mL measured after 48/ hr by fumigation assay; type: functional; in short: as §1
[15] = tested on: Callosobruchus chinensis; assay: Insecticidal activity against 3 to 8 days old Callosobruchus chinensis assessed as mortality at 1 ug/mL measured after 48 hr by fumigation assay; type: functional; in short: as §1
[16] = tested on: Rhyzopertha dominica; assay: Insecticidal activity against 3 to 8 days old Rhyzopertha dominica assessed as mortality at 1 ug/mL measured after 48 hr by fumigation assay; type: functional; in short: as §1
[17] = tested on: Sitophilus oryzae; assay: Insecticidal activity against 3 to 8 days old Sitophilus oryzae (rice weevil) assessed as mortality at 1 ug/mL measured after 48 hr by fumigation assay; type: functional; in short: as §1

Row | SMILES | mortality at 1 µg/mL [1] [%] | mortality at 1 µg/mL [2] [%] | LC50 [3] [µg/mL] | mortality at 1 µg/mL [4] [%] | mortality at 1 µg/mL [5] [%] | LC50 [6] [µg/mL] | mortality at 1 µg/mL [7] [%] | mortality at 1 µg/mL [8] [%] | Activity [9] | mortality at 1 µg/mL [10] [%] | LC50 [11] [µg/mL] | LC50 [12] [µg/mL] | mortality at 1 µg/mL [13] [%] | mortality at 1 µg/mL [14] [%] | mortality at 1 µg/mL [15] [%] | mortality at 1 µg/mL [16] [%] | mortality at 1 µg/mL [17] [%]
1 | O=c1c(-c2ccc(O)cc2)coc2cc(O)cc(O)c12 [GENISTEIN] | 100 | 100 | 0.31 (≈ 1.15 µM) | 100 | 100 | 0.18 (≈ 0.666 µM) | 100 | 100 | Active | 100 | 0.28 (≈ 1.04 µM) | 0.17 (≈ 0.629 µM) | 100 |  |  |  | 
2 | CC(C)=CCc1c2c(c(O)c3c(=O)cc(-c4ccc(O)cc4)oc13)C=CC(C)(C)O2 [LAXIFOLIN] | 89.3 | 96.4 | 0.2 (≈ 0.494 µM) | 92 | 100 | 0.34 (≈ 0.841 µM) | 92.3 | 100 |  | 88.8 | 0.34 (≈ 0.841 µM) | 0.39 (≈ 0.964 µM) | 100 | 94.6 | 93.2 | 90.8 | 
3 | CC(C)=CCc1cc(-c2coc3cc(O)c(CC=C(C)C)c(O)c3c2=O)ccc1O [LUPALBIGENIN] | 93.4 | 100 | 0.26 (≈ 0.64 µM) | 100 | 100 | 0.38 (≈ 0.935 µM) | 85.4 | 91 |  | 100 | 0.29 (≈ 0.713 µM) | 0.23 (≈ 0.566 µM) | 100 | 88.4 |  | 94.6 | 
4 | CC(C)=CCc1c2c(c3occ(-c4ccc(O)cc4)c(=O)c3c1O)C=CC(C)(C)O2 [OSAJIN] | 100 | 100 | 0.28 (≈ 0.692 µM) | 100 | 100 | 0.26 (≈ 0.643 µM) | 100 | 100 | Active | 100 | 0.32 (≈ 0.791 µM) | 0.29 (≈ 0.717 µM) | 100 |  |  |  | 
5 | COc1ccc(-c2c(O)c3c(OC)c(CC=C(C)C)c4c(c3oc2=O)C=CC(C)(C)O4)cc1 [SCANDENIN A] | 60.6 | 83 | 0.76 (≈ 1.69 µM) | 67.8 | 69.4 | 0.82 (≈ 1.83 µM) | 58.2 | 63.8 |  | 79 | 0.82 (≈ 1.83 µM) | 0.43 (≈ 0.959 µM) | 75.6 | 60.8 | 81.4 | 64.2 | 72
6 | COc1c(CC=C(C)C)c2c(c3oc(=O)c(-c4ccc(O)cc4)c(O)c13)C=CC(C)(C)O2 [SCANDENIN] | 72.3 | 58.2 | 0.45 (≈ 1.04 µM) | 78.2 | 82 | > 1 | 24.7 | 32.2 |  | 49.5 | 0.74 (≈ 1.7 µM) | 0.9 (≈ 2.07 µM) | 85.4 | 29.6 | 56 | 75.8 | 83.6
7 | COc1c(CC=C(C)C)c2c(c3occ(-c4ccc(O)cc4)c(=O)c13)C=CC(C)(C)O2 [SCANDINONE] | 100 | 100 | 0.24 (≈ 0.573 µM) | 100 | 100 | 0.2 (≈ 0.478 µM) | 100 | 100 | Active | 100 | 0.33 (≈ 0.789 µM) | 0.31 (≈ 0.741 µM) | 100 |  |  |  | 
8 | C[C@@H]1O[C@@H](OC[C@H]2O[C@@H](Oc3cc(O)c4c(=O)c(-c5ccc(O)cc5)coc4c3)[C@H](O)[C@@H](O)[C@@H]2O)[C@H](O)[C@H](O)[C@H]1O [SPHAEROBIOSIDE] | 100 | 100 | 0.18 (≈ 0.311 µM) | 100 | 100 | 0.2 (≈ 0.346 µM) | 100 | 100 | Active | 100 | 0.27 (≈ 0.467 µM) | 0.21 (≈ 0.363 µM) | 100 |  |  |  | 
9 | CC(C)=CCc1c2c(c(O)c3c(=O)c(-c4ccc(O)cc4)coc13)C=CC(C)(C)O2 [WARANGALONE] | 15.8 | 31.4 | 0.84 (≈ 2.08 µM) | 21.8 | 50.1 | > 1 | 30.7 | 37.2 |  | 27.9 | > 1 | > 1 | 63.4 | 32.8 | 29.1 | 18.6 | 60
